Reference: ChEMBL document CHEMBL4052665, “Synthesis and pharmacological evaluation of glycine amide derivatives as novel vascular adhesion protein-1 inhibitors without CYP3A4 and CYP2C19 inhibition” (Bioorg Med Chem, 2017)
pIC50: −log10 of the molar value. One block for each compound: values may come before it. Active and inactive are the calls of the source. The calls are words filed in the database; no cut-off is given here.

What was measured:
[1] = biological target: T1, Amine oxidase [copper-containing] 3 (Homo sapiens, UniProt Q16853); assay: Inhibition of human VAP-1 expressed in CHO cells using 14C-benzylamine as substrate preincubated for 20 mins followed by substrate addition measured after 1 hr by scintillation spectrometric analysis; assay type: cell-based
T1 sequence (Q16853 whole entry): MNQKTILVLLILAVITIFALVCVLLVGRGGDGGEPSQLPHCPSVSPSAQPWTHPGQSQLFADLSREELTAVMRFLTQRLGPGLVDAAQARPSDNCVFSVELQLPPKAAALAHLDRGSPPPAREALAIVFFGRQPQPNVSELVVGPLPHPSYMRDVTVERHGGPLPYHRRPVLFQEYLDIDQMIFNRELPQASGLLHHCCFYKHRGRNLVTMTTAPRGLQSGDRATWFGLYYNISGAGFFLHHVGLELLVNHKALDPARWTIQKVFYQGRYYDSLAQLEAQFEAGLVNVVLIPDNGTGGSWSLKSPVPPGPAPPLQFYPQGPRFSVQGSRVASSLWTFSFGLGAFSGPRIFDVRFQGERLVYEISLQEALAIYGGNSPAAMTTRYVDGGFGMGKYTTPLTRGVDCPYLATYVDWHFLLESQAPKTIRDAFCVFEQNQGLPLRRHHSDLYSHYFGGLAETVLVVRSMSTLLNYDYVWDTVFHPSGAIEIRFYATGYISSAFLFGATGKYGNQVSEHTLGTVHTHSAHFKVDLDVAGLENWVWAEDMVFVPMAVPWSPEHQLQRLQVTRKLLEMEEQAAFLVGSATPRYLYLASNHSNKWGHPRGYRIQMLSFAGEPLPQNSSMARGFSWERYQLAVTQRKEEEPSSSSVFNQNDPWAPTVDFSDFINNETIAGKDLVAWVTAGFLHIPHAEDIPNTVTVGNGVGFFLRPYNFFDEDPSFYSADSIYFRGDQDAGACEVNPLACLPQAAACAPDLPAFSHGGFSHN

[2] = biological target: CYP3A4 (Homo sapiens, UniProt P08684); assay: Inhibition of CYP3A4 in human liver microsomes assessed as residual activity at 5 uM using midazolam as substrate after 20 mins by LC-MS/MS analysis; assay type: ADME; conditions: probe midazolam, read-out: Activity
Chain of CYP3A4 (P08684 whole entry): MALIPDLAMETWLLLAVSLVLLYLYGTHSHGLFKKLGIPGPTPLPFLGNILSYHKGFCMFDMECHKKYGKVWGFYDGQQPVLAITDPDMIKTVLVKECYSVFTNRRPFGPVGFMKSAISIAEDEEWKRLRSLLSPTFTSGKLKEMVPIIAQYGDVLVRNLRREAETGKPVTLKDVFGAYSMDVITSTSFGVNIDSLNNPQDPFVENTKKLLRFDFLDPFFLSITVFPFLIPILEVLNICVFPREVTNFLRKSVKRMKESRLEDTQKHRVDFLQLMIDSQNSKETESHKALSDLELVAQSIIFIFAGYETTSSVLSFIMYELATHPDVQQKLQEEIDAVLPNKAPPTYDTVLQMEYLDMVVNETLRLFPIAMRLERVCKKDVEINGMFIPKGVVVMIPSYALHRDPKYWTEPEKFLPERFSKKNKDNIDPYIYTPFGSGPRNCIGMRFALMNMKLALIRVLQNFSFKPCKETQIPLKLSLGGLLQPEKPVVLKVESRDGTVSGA
How it was run: (§1)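 Pooled human liver microsomes (0.1 mg/mL) in 100 mM Na-K phosphate pH 7.4 with 1 mM NADPH. Test compound at 5 μM was co-incubated with a probe cocktail including midazolam (1.5 μM) and S-mephenytoin (30 μM) at 37 °C for 20 min. The reaction was stopped with 80% acetonitrile. 1'-Hydroxymidazolam (CYP3A4) and 4'-hydroxymephenytoin (CYP2C19) were measured by LC-MS/MS. Residual activity = activity with compound / vehicle activity × 100.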

[3] = biological target: CYP2C19 (Homo sapiens, UniProt P33261); assay: Inhibition of CYP2C19 in human liver microsomes assessed as residual activity at 5 uM using S-mephenytoin as substrate after 20 mins by LC-MS/MS analysis; assay type: ADME; conditions: probe S-mephenytoin, read-out: Activity; how it was run: as §1
Chain of CYP2C19 (P33261 whole entry): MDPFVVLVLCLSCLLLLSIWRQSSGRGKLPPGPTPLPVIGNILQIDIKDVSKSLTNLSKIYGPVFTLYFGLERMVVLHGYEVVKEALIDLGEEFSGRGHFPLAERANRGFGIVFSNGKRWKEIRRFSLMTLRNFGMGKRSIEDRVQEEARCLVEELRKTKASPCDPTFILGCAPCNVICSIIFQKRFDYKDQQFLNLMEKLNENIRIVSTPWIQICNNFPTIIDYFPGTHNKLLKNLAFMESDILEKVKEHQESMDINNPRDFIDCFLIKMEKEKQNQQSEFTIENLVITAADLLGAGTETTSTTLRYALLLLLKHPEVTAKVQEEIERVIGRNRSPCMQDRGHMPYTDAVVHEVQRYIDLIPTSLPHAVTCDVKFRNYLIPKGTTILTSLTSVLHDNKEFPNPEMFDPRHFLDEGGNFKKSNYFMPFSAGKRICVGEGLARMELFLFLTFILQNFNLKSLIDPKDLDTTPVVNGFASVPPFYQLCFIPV

[4] = biological target: T2, Amine oxidase [copper-containing] 3 (Rattus norvegicus, UniProt O08590); assay: Inhibition of rat VAP-1 expressed in CHO cells using 14C-benzylamine as substrate preincubated for 20 mins followed by substrate addition measured after 1 hr by scintillation spectrometric analysis; assay type: cell-based
T2 sequence (O08590 whole entry): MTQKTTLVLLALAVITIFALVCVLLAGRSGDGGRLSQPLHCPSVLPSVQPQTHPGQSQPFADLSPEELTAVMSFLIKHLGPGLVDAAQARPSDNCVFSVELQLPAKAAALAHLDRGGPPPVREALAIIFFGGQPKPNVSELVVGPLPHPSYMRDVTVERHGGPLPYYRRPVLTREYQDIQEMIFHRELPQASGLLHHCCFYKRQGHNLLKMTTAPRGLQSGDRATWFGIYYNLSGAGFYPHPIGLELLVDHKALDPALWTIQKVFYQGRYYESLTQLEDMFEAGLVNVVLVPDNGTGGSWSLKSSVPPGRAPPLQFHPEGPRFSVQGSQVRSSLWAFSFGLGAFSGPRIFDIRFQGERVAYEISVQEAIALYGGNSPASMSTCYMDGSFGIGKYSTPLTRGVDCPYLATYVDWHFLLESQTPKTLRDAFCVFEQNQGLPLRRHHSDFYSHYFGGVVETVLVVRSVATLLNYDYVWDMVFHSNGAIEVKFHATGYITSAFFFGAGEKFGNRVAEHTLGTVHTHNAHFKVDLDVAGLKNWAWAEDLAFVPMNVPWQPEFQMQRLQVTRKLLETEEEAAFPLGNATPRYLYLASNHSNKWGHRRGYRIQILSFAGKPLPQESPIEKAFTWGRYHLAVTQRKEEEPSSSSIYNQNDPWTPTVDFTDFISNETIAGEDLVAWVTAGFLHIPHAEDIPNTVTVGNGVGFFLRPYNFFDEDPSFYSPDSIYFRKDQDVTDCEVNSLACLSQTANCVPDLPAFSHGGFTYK

[5] = Cmax in Wistar rat at 1 mg/kg, po by LC-MS/MS analysis; assay type: ADME, organism-based; parameters: dose 1 mg/kg, route oral; conditions: in vivo
How it was run: (§2)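 Male Wistar rats, fasted about 18 h, dosed at 1 mg/kg iv (solution in 5% DMSO in water) or orally, n = 3. Plasma was deproteinated with acetonitrile and the compound was quantified by LC-MS/MS. Parameters came from non-compartmental analysis.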

[6] = Oral bioavailability in Wistar rat at 1 mg/kg by LC-MS/MS analysis; assay type: ADME, organism-based; conditions: in vivo; how it was run: as §2
[7] = system: Rattus norvegicus; assay: Inhibition of VAP-1 in Wistar rat plasma at 0.3 mg/kg, po using 14C-benzylamine as substrate preincubated for 20 mins followed by substrate addition measured after 1 hr by scintillation spectrometric analysis; assay type: functional
How it was run: (§3)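 Male Wistar rats (n = 4) dosed orally. Tail-vein blood was taken under ether anaesthesia before dosing and at 1 or 6 h after. Plasma was kept at -80 °C. 100 μL plasma was reacted with 14C-benzylamine at 37 °C for 2 h. Non-specific activity was measured with 1 mmol/L FR299676 and subtracted. 14C-Benzaldehyde was counted by liquid scintillation. Inhibition ratio = fall from the pre-dose activity, in %.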

[8] = Total clearance in Wistar rat at 1 mg/kg, iv by LC-MS/MS analysis; assay type: ADME, organism-based; conditions: in vivo; how it was run: as §2
[9] = Half life in Wistar rat at 1 mg/kg, iv by LC-MS/MS analysis; assay type: ADME, organism-based; conditions: in vivo; how it was run: as §2
[10] = system: Rattus norvegicus; assay: In vivo inhibition of VAP-1 in STZ-induced diabetic Sprague-Dawley rat plasma at 0.3 to 1 mg/kg, po for 4 weeks measured after 24 hrs after final dose using 14C-benzylamine as substrate by scintillation spectrometric analysis; assay type: functional, organism-based
How it was run: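 STZ-diabetic SD rats (65 mg/kg ip) dosed orally once daily for 4 weeks in 0.5% MC. Suborbital blood was taken under ether 24 h after the last dose. 50 μL plasma was reacted with 14C-benzylamine at 37 °C for 1 h, minus non-specific activity measured with 1 mmol/L FR299676. Liquid scintillation counting; mean ± SEM, Dunnett's test against STZ control.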

[11] = system: Rattus norvegicus; assay: Inhibition of VAP-1 in Wistar rat plasma at 1 mg/kg, po using 14C-benzylamine as substrate preincubated for 20 mins followed by substrate addition measured after 1 hr by scintillation spectrometric analysis; assay type: functional; how it was run: as §3
[12] = system: Rattus norvegicus; assay: In vivo inhibition of VAP-1 in STZ-induced diabetic Sprague-Dawley rat assessed as reduction in proteinuria progression at 0.3 to 1 mg/kg, po for 4 weeks measured after 24 hrs by Bradford colorimetric assay; assay type: functional, organism-based
How it was run: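 Male SD rats (6 weeks old) given STZ 65 mg/kg ip in citrate-buffered saline pH 4.5; sham rats got buffer. Groups were set by plasma glucose and body weight at day 3. Dosing was oral in 0.5% MC, 5 mL/kg, once daily for 4 weeks. 24-h metabolic-cage urine was collected in week 4 and protein measured by Bradford assay; excretion = concentration × urine volume. Mean ± SEM; Dunnett's test against STZ control.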

[13] = Volume of distribution at steady state in Wistar rat at 1 mg/kg, iv by LC-MS/MS analysis; assay type: ADME, organism-based; conditions: in vivo, read-out: Vdss; how it was run: as §2
[14] = Aqueous solubility of the compound in solution at pH 6.8; assay type: physicochemical
[15] = Plasma concentration in Wistar rat at 1 mg/kg, po after 6 hrs post dose by LC-MS/MS analysis; assay type: ADME, organism-based; how it was run: as §2
[16] = system: Rattus norvegicus; assay: Inhibition of VAP-1 in Wistar rat plasma at 0.3 mg/kg, po using 14C-benzylamine as substrate preincubated for 20 mins followed by substrate addition measured after 6 hr by scintillation spectrometric analysis; assay type: functional; how it was run: as §3
[17] = system: Rattus norvegicus; assay: Inhibition of VAP-1 in Wistar rat plasma at 1 mg/kg, po using 14C-benzylamine as substrate preincubated for 20 mins followed by substrate addition measured after 6 hr by scintillation spectrometric analysis; assay type: functional; how it was run: as §3
[18] = AUC (0 to 24 hrs) in Wistar rat at 1 mg/kg, po by LC-MS/MS analysis; assay type: ADME, organism-based; parameters: dose 1 mg/kg, time < 24 hr, route oral; conditions: in vivo; how it was run: as §2
[19] = Aqueous solubility of the compound in solution at pH 6.8 in presence of 15 mM sodium taurocholate; assay type: physicochemical; conditions: aqueous solution with 15 mM sodium taurocholate
[20] = AUC (0 to 24 hrs) in Wistar rat at 1 mg/kg, iv by LC-MS/MS analysis; assay type: ADME, organism-based; parameters: dose 1 mg/kg, time < 24 hr, route intravenous; conditions: in vivo; how it was run: as §2
[21] = Half life in Wistar rat at 1 mg/kg, po by LC-MS/MS analysis; assay type: ADME, organism-based; conditions: in vivo; how it was run: as §2
[22] = Plasma concentration in Wistar rat at 1 mg/kg, po after 1 hr post dose by LC-MS/MS analysis; assay type: ADME, organism-based; how it was run: as §2

pIC50 [1]: 6.60
SMILES: CN(Cc1cccc(-c2cnc(N3CCCCC3)nc2)c1)C(=O)CN

activity at 20 min, 5 µM [2]: 112%
activity at 20 min, 5 µM [3]: 104%
pIC50 [1]: 5.77
SMILES: CN(Cc1cccc(-c2cnc(N3CCC(C(=O)O)CC3)nc2)c1)C(=O)CN

pIC50 [4]: 6.80
pIC50 [1]: 5.70
SMILES: CN(Cc1cccc(-c2ccc(N3CCOCC3)cc2)n1)C(=O)CN

activity at 20 min, 5 µM [2]: 57%
activity at 20 min, 5 µM [3]: 63%
SMILES: CN(Cc1cccc(-c2ccc(N3CCOCC3)cc2)c1)C(=O)CN

pIC50 [1]: 6.52
SMILES: CN(Cc1cccc(-c2cnc(N3CCC[C@@H]3CO)nc2)c1)C(=O)CN

Cmax [5]: 113 ng/mL
bioavailability [6]: 17.4%
clearance [8]: 8.69 mL/min/kg
half-life [9]: 1.39 h
activity at 20 min, 5 µM [2]: 98%
Vd [13]: 0.386 L/kg
solubility [14]: 2.3 µM
concentration at 6 h [15]: 7.1 ng/mL
activity at 20 min, 5 µM [3]: 109%
AUC(0-t) at 24 h [18]: 334 ng·h/mL
solubility [19]: 89.6 µM
AUC(0-t) at 24 h [20]: 1920 ng·h/mL
half-life [21]: 1.29 h
concentration at 1 h [22]: 111 ng/mL
SMILES: CN(Cc1cccc(-c2cnc(N3CCN(c4ccc(C(=O)O)cc4Cl)CC3)nc2)c1)C(=O)CN.Cl.Cl
inhibition in vivo at 0.3 mg/kg [7]: 64%
inhibition [10]: Active
inhibition in vivo at 1 mg/kg [11]: 96%
inhibition [12]: Active
inhibition in vivo at 0.3 mg/kg [16]: 62%
inhibition in vivo at 1 mg/kg [17]: 93%

activity at 20 min, 5 µM [2]: 108%
activity at 20 min, 5 µM [3]: 119%
pIC50 [1]: 6.85
SMILES: CN(Cc1cccc(-c2cnc(N3CCC(CCC(=O)O)CC3)nc2)c1)C(=O)CN

activity at 20 min, 5 µM [2]: 100%
pIC50 [4]: 8.00
solubility [14]: < 1 µM
activity at 20 min, 5 µM [3]: 106%
solubility [19]: < 1 µM
pIC50 [1]: 7.62
SMILES: CN(Cc1cccc(-c2cnc(N3CCN(c4ccc(C(=O)O)cc4)CC3)nc2)c1)C(=O)CN.Cl.Cl
inhibition in vivo at 1 mg/kg [11]: 68%
inhibition in vivo at 1 mg/kg [17]: 60%

pIC50 [1]: 6.62
SMILES: CN(Cc1cccc(-c2cnc(N3CCC[C@H]3CO)nc2)c1)C(=O)CN
